Data taken from ChEMBL document CHEMBL1136314, “Biphenyl-based analogues of thiolactomycin, active against Mycobacterium tuberculosis mtFabH fatty acid condensing enzyme” (Bioorg Med Chem Lett, 2003).

target: T1, Mycobacterial beta-ketoacyl-[acyl-carrier-protein] synthase III (Mycobacterium tuberculosis, UniProt P9WNG3); assay: In vitro inhibitory activity against the recombinant Mycobacterium tuberculosis Beta-ketoacyl-ACP synthase III mtFabH condensing enzyme.; set-up: species or system H37Rv
T1 sequence (P9WNG3 whole entry): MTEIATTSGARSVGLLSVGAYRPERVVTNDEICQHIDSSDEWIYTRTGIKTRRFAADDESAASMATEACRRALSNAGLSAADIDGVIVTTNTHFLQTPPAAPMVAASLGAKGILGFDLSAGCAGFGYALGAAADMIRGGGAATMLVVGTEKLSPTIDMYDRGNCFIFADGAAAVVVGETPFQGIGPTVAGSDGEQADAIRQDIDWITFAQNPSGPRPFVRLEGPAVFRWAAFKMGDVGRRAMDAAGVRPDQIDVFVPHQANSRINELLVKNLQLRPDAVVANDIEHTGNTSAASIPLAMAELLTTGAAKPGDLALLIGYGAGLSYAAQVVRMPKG
Method in brief: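 Direct end-point scintillation proximity assay with E. coli-expressed recombinant mtFabH (1.0 nM), biotinylated malonyl-ecACP, and myristoyl-CoA in 100 mM sodium phosphate with 0.01% CHAPS and 1 mM DTT. Compounds in DMSO were tested from 500 down to 0.98. After a 5-min 30 °C preincubation, [3H]myristoyl-CoA was added and reacted 20 min at 30 °C. Ethanol quench, streptavidin beads, bead-bound radioactivity counted, IC50 derived.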

**Q.** CC1=C(O)C(C)(Cc2cc(F)cc(F)c2)SC1=O (configuration not stated) was tested. Which IC50 did it give?
**A.** Its IC50 is 263 µM.

**Q.** CC1=C(O)C(C)(Cc2ccc(-c3ccc(CO)cc3)cc2)SC1=O (configuration not stated) was tested. Which IC50 did it give?
**A.** Its IC50 is 19 µM.

**Q.** Which IC50 does the source give for CC1=C(O)C(C)(Cc2ccc(-c3ccc(C=O)cc3)cc2)SC1=O (configuration not stated) here?
**A.** Its IC50 is 29 µM.

**Q.** Which IC50 does the source give for COc1cccc(CC2(C)SC(O)=C(C)C2=O)c1 (configuration not stated) here?
**A.** Its IC50 is over 500 µM.

**Q.** CC1=C(O)C(C)(Cc2ccc(-c3ccc(C(C)(C)C)cc3)cc2)SC1=O (configuration not stated) was tested. Which IC50 did it give?
**A.** Its IC50 is 25 µM.

**Q.** CC1=C(O)C(C)(Cc2ccc(-c3ccc(C)cc3)cc2)SC1=O (configuration not stated) was tested. Which IC50 did it give?
**A.** Its IC50 is 52 µM.

**Q.** With CC1=C(O)C(C)(Cc2ccccc2)SC1=O (configuration not stated) as the compound, how does the IC50 read?
**A.** The IC50 was over 250 µM.

**Q.** With CC1=C(O)C(C)(Cc2ccc(I)cc2)SC1=O (configuration not stated) as the compound, how does the IC50 read?
**A.** Its IC50 is 153 µM.

**Q.** How did the IC50 turn out when CC(=O)Nc1cccc(-c2ccc(CC3(C)SC(O)=C(C)C3=O)cc2)c1 (configuration not stated) was run?
**A.** Its IC50 is 119 µM.

**Q.** How did the IC50 turn out when CC1=C(O)C(C)(Cc2ccc(-c3ccc(COCc4ccccc4)cc3)cc2)SC1=O (configuration not stated) was run?
**A.** The IC50 was 17 µM.

**Q.** Which IC50 does the source give for CC1=C(O)C(C)(Cc2ccc(F)cc2F)SC1=O (configuration not stated) here?
**A.** The IC50 was 246 µM.

**Q.** With CC1=C(O)C(C)(Cc2cccc(Oc3ccccc3)c2)SC1=O (configuration not stated) as the compound, how does the IC50 read?
**A.** Its IC50 is 52 µM.

**Q.** Which IC50 does the source give for CC1=C(O)C(C)(Cc2cccc(-c3ccccc3)c2)SC1=O (configuration not stated) here?
**A.** Its IC50 is 215 µM.

**Q.** How did the IC50 turn out when COc1ccc(CC2(C)SC(O)=C(C)C2=O)cc1 (configuration not stated) was run?
**A.** The IC50 was 155 µM.

**Q.** How did the IC50 turn out when CC1=C(O)C(C)(Cc2ccc(C(C)(C)C)cc2)SC1=O (configuration not stated) was run?
**A.** The IC50 was 43 µM.

**Q.** How did the IC50 turn out when CC1=C(O)C(C)(Cc2ccc(-c3ccccc3)cc2)SC1=O (configuration not stated) was run?
**A.** The IC50 was 51 µM.

**Q.** For CC1=C(O)C(C)(Cc2ccc(C)cc2)SC1=O (configuration not stated), which IC50 is on record?
**A.** The IC50 was 112 µM.
